According to ChEMBL document CHEMBL1126871, “Non-steroidal glucocorticoid-like substances: receptor binding and in vivo activity” (J Med Chem, 1993):
One block for each molecule: values may come before it. Active and inactive are the calls of the source. The calls are words filed in the database; no cut-off is given here.

Assays:
Type in all cases: functional, organism-based
[1] = molecular target: T1, Glucocorticoid receptor (Rattus norvegicus) (UniProt P06536); assay: In vivo glucocorticoid profile, depression of adrenal weight in rat at 0.2 mg/kg peroral dose; design: dose 0.2 mg/kg
T1 sequence (whole entry): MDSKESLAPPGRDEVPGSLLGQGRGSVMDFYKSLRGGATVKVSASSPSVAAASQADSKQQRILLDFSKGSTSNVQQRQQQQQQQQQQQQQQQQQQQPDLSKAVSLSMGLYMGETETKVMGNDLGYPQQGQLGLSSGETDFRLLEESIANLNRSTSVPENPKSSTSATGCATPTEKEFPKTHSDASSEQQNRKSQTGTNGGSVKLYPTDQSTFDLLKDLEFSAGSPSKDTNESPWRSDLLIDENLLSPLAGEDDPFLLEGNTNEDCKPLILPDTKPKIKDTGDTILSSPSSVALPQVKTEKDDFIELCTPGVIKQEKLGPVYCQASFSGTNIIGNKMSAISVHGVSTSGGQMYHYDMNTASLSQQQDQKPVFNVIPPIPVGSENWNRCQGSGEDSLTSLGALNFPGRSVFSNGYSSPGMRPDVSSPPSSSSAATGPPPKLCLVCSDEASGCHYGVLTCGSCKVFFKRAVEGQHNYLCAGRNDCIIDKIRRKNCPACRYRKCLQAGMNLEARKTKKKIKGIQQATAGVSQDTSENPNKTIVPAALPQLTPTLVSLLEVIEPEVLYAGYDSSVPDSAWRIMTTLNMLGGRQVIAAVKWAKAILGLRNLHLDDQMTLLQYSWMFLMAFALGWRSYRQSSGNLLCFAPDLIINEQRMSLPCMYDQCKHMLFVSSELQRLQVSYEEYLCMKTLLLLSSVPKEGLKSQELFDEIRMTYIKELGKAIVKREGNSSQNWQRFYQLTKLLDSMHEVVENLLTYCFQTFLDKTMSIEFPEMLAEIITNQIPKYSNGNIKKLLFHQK
In short: (§1)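 Two-week oral glucocorticoid profile in rats. Thymus weight, adrenal weight and body weight gain are each expressed as % change from control.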

[2] = molecular target: T1, Glucocorticoid receptor (Rattus norvegicus); assay: In vivo anti-inflammatory activity in the rat, alpha-tocopherol filled pouch peroral dose
In short: (§2)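 Rats receive an air-filled pouch injected with 0.5 mL DL-α-tocopherol. Oral doses are given daily for 7 days, starting on the day of pouch formation, as suspensions in 1% gum tragacanth. ED50 is in mg/kg po.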

[3] = molecular target: T1, Glucocorticoid receptor (Rattus norvegicus); assay: In vivo glucocorticoid profile, depression of body weight gain without altered food consumption in rat at 5 mg/kg peroral dose; design: dose 5 mg/kg; in short: as §1
[4] = molecular target: T1, Glucocorticoid receptor (Rattus norvegicus); assay: In vivo glucocorticoid profile, depression of body weight gain without altered food consumption in rat at 0.2 mg/kg peroral dose; design: dose 0.2 mg/kg; in short: as §1
[5] = molecular target: T1, Glucocorticoid receptor (Rattus norvegicus); assay: In vivo glucocorticoid profile, depression of thymus weight in rat at 0.2 mg/kg peroral dose; design: dose 0.2 mg/kg; in short: as §1
[6] = molecular target: T1, Glucocorticoid receptor (Rattus norvegicus); assay: (§3) In vivo glucocorticoid profile, depression of adrenal weight in rat at 1 mg/kg peroral dose; design: dose 1 mg/kg
In short: (§4)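 Two-week oral dosing test in rats. At the end, thymus weight, adrenal weight and body weight gain are recorded and expressed as % change from control.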

[7] = molecular target: T1, Glucocorticoid receptor (Rattus norvegicus); assay: (§5) In vivo glucocorticoid profile, depression of body weight gain without altered food consumption in rat at 1 mg/kg peroral dose; design: dose 1 mg/kg; in short: as §4
[8] = molecular target: T1, Glucocorticoid receptor (Rattus norvegicus); assay: In vivo glucocorticoid profile, depression of thymus weight in rat at 5 mg/kg peroral dose; design: dose 5 mg/kg; in short: as §1
[9] = molecular target: T1, Glucocorticoid receptor (Rattus norvegicus); assay: In vivo glucocorticoid profile, depression of adrenal weight in rat at 5 mg/kg peroral dose; design: dose 5 mg/kg; in short: as §1
[10] = molecular target: T1, Glucocorticoid receptor (Rattus norvegicus); assay: (§6) In vivo glucocorticoid profile, depression of thymus weight in rat at 1 mg/kg peroral dose; design: dose 1 mg/kg; in short: as §4
[11] = molecular target: T1, Glucocorticoid receptor (Rattus norvegicus); assay: In vivo glucocorticoid profile, depression of body weight gain without altered food consumption in rat at 25 mg/kg peroral dose; design: dose 25 mg/kg; in short: as §1
[12] = molecular target: T1, Glucocorticoid receptor (Rattus norvegicus); assay: In vivo glucocorticoid profile, depression of adrenal weight in rat at 25 mg/kg peroral dose; design: dose 25 mg/kg; in short: as §1
[13] = molecular target: T1, Glucocorticoid receptor (Rattus norvegicus); assay: In vivo antiinflammatory activity in the rat, alpha-tocopherol filled pouch 70 mg/kg peroral dose; IA = inactive; design: dose 70 mg/kg
[14] = molecular target: T1, Glucocorticoid receptor (Rattus norvegicus); assay: In vivo glucocorticoid profile, depression of thymus weight in rat at 25 mg/kg peroral dose; design: dose 25 mg/kg; in short: as §1
[15] = molecular target: T1, Glucocorticoid receptor (Rattus norvegicus); assay: In vivo antiinflammatory activity in the rat, alpha-tocopherol filled pouch 50 mg/kg peroral dose; IA = inactive; design: dose 50 mg/kg
[16] = molecular target: T1, Glucocorticoid receptor (Rattus norvegicus); assay: (§7) In vivo glucocorticoid profile, depression of adrenal weight in rat at 100 mg/kg peroral dose; design: dose 100 mg/kg; in short: as §4
[17] = molecular target: T1, Glucocorticoid receptor (Rattus norvegicus); assay: In vivo glucocorticoid profile, depression of adrenal weight in rat at 50 mg/kg peroral dose; design: dose 50 mg/kg; in short: as §1
[18] = molecular target: T1, Glucocorticoid receptor (Rattus norvegicus); assay: In vivo glucocorticoid profile, depression of body weight gain without altered food consumption in rat at 100 mg/kg peroral dose; design: dose 100 mg/kg; in short: as §1
[19] = molecular target: T1, Glucocorticoid receptor (Rattus norvegicus); assay: In vivo glucocorticoid profile, depression of thymus weight in rat at 50 mg/kg peroral dose; design: dose 50 mg/kg; in short: as §1
[20] = molecular target: T1, Glucocorticoid receptor (Rattus norvegicus); assay: In vivo glucocorticoid profile, depression of thymus weight in rat at 100 mg/kg peroral dose; design: dose 100 mg/kg; in short: as §1
[21] = molecular target: T1, Glucocorticoid receptor (Rattus norvegicus); assay: In vivo glucocorticoid profile, depression of body weight gain without altered food consumption in rat at 50 mg/kg peroral dose; design: dose 50 mg/kg; in short: as §1
[22] = molecular target: T1, Glucocorticoid receptor (Rattus norvegicus); assay: In vivo antiinflammatory activity in the rat, alpha-tocopherol filled pouch 25 mg/kg peroral dose; IA = inactive; design: dose 25 mg/kg; in short: as §2
[23] = molecular target: T1, Glucocorticoid receptor (Rattus norvegicus); assay: as §3; design: dose 1 mg/kg; in short: as §1; remark: listed apart in the source
[24] = molecular target: T1, Glucocorticoid receptor (Rattus norvegicus); assay: as §6; design: dose 1 mg/kg; in short: as §1; remark: listed apart in the source
[25] = molecular target: T1, Glucocorticoid receptor (Rattus norvegicus); assay: as §5; design: dose 1 mg/kg; in short: as §1; remark: listed apart in the source
[26] = molecular target: T1, Glucocorticoid receptor (Rattus norvegicus); assay: In vivo antiinflammatory activity in the rat, alpha-tocopherol filled pouch 100 mg/kg peroral dose; IA = inactive; design: dose 100 mg/kg; in short: as §2
[27] = molecular target: T1, Glucocorticoid receptor (Rattus norvegicus); assay: as §7; design: dose 100 mg/kg; in short: as §1; remark: listed apart in the source

SMILES: C#C[C@]1(O)CCC2[C@@H]3CCC4=Cc5c(cnn5-c5ccc(F)cc5)C[C@]4(C)C3=CC[C@@]21C (stereo not given in full)
Weight gain [3]: -145
Change [6]: -35%
Weight gain [7]: 0
Change [8]: -76%
Change [9]: -60%
Change [10]: -41%

SMILES: C[C@]12Cc3cnn(-c4ccccc4)c3C=C1CC[C@@H]1OC3(CC=C12)C(=O)NC(=O)NC3=O
ED50 [15]: inactive
Change [16]: 0%
Change [17]: 0%
Weight gain [18]: 0
Change [19]: -34%
Change [20]: 0%
Weight gain [21]: 0

SMILES: C#CCN1C(=O)N(CC#C)C(=O)C2(CC=C3[C@H](CCC4=Cc5c(cnn5-c5ccc(F)cc5)C[C@@]43C)O2)C1=O
Weight gain [3]: 0
Change [8]: 0%
Change [9]: 0%

SMILES: C[C@]12Cc3cnn(-c4ccc(F)cc4)c3C=C1CC[C@@H]1OC3(CC=C12)C(=O)c1ccccc1C3=O
ED50 [2]: 10 mg/kg
Weight gain [3]: -224
Change [23]: -56%
Change [8]: -79%
Change [24]: -61%
Change [9]: -64%
Weight gain [25]: -129

Other lines, results leading:

Change [1]: -25%
ED50 [2]: 2 mg/kg
Weight gain [3]: -236
Weight gain [4]: -55
Change [5]: -28%
Change [6]: -57%
Weight gain [7]: -127
Change [8]: -83%
Change [9]: -63%
Change [10]: -71%
SMILES: CN1C(=O)N(C)C(=O)C2(CC=C3[C@H](CCC4=Cc5c(cnn5-c5ccc(F)cc5)C[C@@]43C)O2)C1=O (stereo in doubt; 12a)

Weight gain [11]: 0
Change [12]: 0%
ED50 [13]: inactive
Change [14]: 0%
SMILES: COC(=O)CN1C(=O)N(CC(=O)OC)C(=O)C2(CC=C3[C@H](CCC4=Cc5c(cnn5-c5ccc(F)cc5)C[C@@]43C)O2)C1=O

Change [17]: 0%
Change [19]: 0%
ED50 [22]: inactive
Weight gain [21]: 0
SMILES: CC(C)N1C(=O)N(C(C)C)C(=O)C2(CC=C3[C@H](CCC4=Cc5c(cnn5-c5ccc(F)cc5)C[C@@]43C)O2)C1=O

ED50 [2]: 2 mg/kg
Weight gain [3]: -79
Change [23]: 0%
Change [8]: -70%
Change [24]: -40%
Change [9]: -42%
Weight gain [25]: -45
SMILES: C[C@H]1C[C@@H]2[C@H]([C@@H](O)C[C@@]3(C)[C@H]2CC[C@]3(O)C(=O)CO)[C@@]2(C)C=CC(=O)C=C12

ED50 [26]: inactive
Weight gain [18]: -186
Weight gain [3]: 0
Change [20]: -80%
Change [8]: 0%
Change [27]: -47%
Change [9]: 0%
SMILES: CCOC(=O)C1(C(=O)OCC)CCC=C2[C@@H]1CCC1=Cc3c(cnn3-c3ccc(F)cc3)C[C@@]12C
